Measured values reported in ChEMBL document CHEMBL5058577, “EUbOPEN Chemogenomics Library 2 (Multiplex)” (2022).

System: U2OS
Assay: Multiplex assay against U2OS
Assay type: toxicity, cell-based
Settings: human
Procedure, shortened: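 Cells were classed with CellPathfinder machine-learning gating, first as Hoechst high-intensity objects or normal cells, then (normal cells) as healthy, pyknosed or fragmented nuclei, and finally (pyknosed cells) as mitotic or apoptotic. Staining of live cells at seeding used Hoechst33342, BioTracker Green Microtubule Cytoskeleton Dye, MitoTracker Red and Annexin V Alexa Fluor 680, with imaging on a CQ1 microscope at 37°C and 5% CO2 after compound addition. Tubulin, mitochondrial-mass and membrane-permeability phenotypes are per cents of healthy-nucleus cells.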

[1] = 12 h, 1 µM, compound concentration 1 uM, replicate 1
[2] = 12 h, 1 µM, compound concentration 1 uM, replicate 2
[3] = 12 h, 10 µM, compound concentration 10 uM, replicate 1
[4] = 12 h, 10 µM, compound concentration 10 uM, replicate 2
[5] = 24 h, 1 µM, compound concentration 1 uM, replicate 1
[6] = 24 h, 1 µM, compound concentration 1 uM, replicate 2
[7] = 24 h, 10 µM, compound concentration 10 uM, replicate 1
[8] = 24 h, 10 µM, compound concentration 10 uM, replicate 2
[9] = 48 h, 1 µM, compound concentration 1 uM, replicate 1
[10] = 48 h, 1 µM, compound concentration 1 uM, replicate 2
[11] = 48 h, 10 µM, compound concentration 10 uM, replicate 1
[12] = 48 h, 10 µM, compound concentration 10 uM, replicate 2

With `CCCOc1ccc2[nH]cc(C3=CCNCC3)c2n1.Cl` the “Population Apoptotic (%)” value [1] was 80%, the “Population Fragmented Nuclei (%)” value [1] was 31% and the “Population Healthy Nuclei (%)” value [1] was 58%. For the same compound, the “Population Hoechst High Intensity Objects (%)” value [1] was 2%, the “Population Membrane Permeable-Phenotype (%)” value [1] was 2% and the “Population Mitochondria Different-Phenotype (%)” value [1] was 1%. For the same compound, the “Population Mitotic Cells (%)” value [1] was 19%, the “Population Normal (%)” value [1] was 97% and the “Population Pyknosed Nuclei (%)” value [1] was 9%. The “Population Tubulin-Different-Phenotype (%)” value [1] was 1%, the “Total Cell Count” value [1] was 218 and the “Population Apoptotic (%)” value [2] was 87%. For the same compound, the “Population Fragmented Nuclei (%)” value [2] was 13%, the “Population Healthy Nuclei (%)” value [2] was 78% and the “Population Hoechst High Intensity Objects (%)” value [2] was 1%. For the same compound, the “Population Membrane Permeable-Phenotype (%)” value [2] was 11%, the “Population Mitochondria Different-Phenotype (%)” value [2] was 7% and the “Population Mitotic Cells (%)” value [2] was 12%. The “Population Normal (%)” value [2] was 98%, the “Population Pyknosed Nuclei (%)” value [2] was 8% and the “Population Tubulin-Different-Phenotype (%)” value [2] was 5%. The “Total Cell Count” value [2] was 98, the “Population Apoptotic (%)” value [3] was 86% and the “Population Fragmented Nuclei (%)” value [3] was 24%. The “Population Healthy Nuclei (%)” value [3] was 66%, the “Population Hoechst High Intensity Objects (%)” value [3] was 4% and the “Population Membrane Permeable-Phenotype (%)” value [3] was 6%. For the same compound, the “Population Mitochondria Different-Phenotype (%)” value [3] was 5%, the “Population Mitotic Cells (%)” value [3] was 13% and the “Population Normal (%)” value [3] was 96%. For the same compound, the “Population Pyknosed Nuclei (%)” value [3] was 8%, the “Population Tubulin-Different-Phenotype (%)” value [3] was 3% and the “Total Cell Count” value [3] was 275. The “Population Apoptotic (%)” value [4] was 60%, the “Population Fragmented Nuclei (%)” value [4] was 17% and the “Population Healthy Nuclei (%)” value [4] was 74%. The “Population Hoechst High Intensity Objects (%)” value [4] was 0%, the “Population Membrane Permeable-Phenotype (%)” value [4] was 12% and the “Population Mitotic Cells (%)” value [4] was 40%. For the same compound, the “Population Normal (%)” value [4] was 100%, the “Population Pyknosed Nuclei (%)” value [4] was 7% and the “Population Tubulin-Different-Phenotype (%)” value [4] was 6%. For the same compound, the “Total Cell Count” value [4] was 134, the “Population Apoptotic (%)” value [5] was 70% and the “Population Fragmented Nuclei (%)” value [5] was 27%. The “Population Healthy Nuclei (%)” value [5] was 61%, the “Population Hoechst High Intensity Objects (%)” value [5] was 1% and the “Population Membrane Permeable-Phenotype (%)” value [5] was 6%. For the same compound, the “Population Mitochondria Different-Phenotype (%)” value [5] was 1%, the “Population Mitotic Cells (%)” value [5] was 29% and the “Population Normal (%)” value [5] was 98%. The “Population Pyknosed Nuclei (%)” value [5] was 10%, the “Population Tubulin-Different-Phenotype (%)” value [5] was 3% and the “Total Cell Count” value [5] was 252. For the same compound, the “Population Apoptotic (%)” value [6] was 90%, the “Population Fragmented Nuclei (%)” value [6] was 18% and the “Population Healthy Nuclei (%)” value [6] was 73%. The “Population Hoechst High Intensity Objects (%)” value [6] was 2%, the “Population Membrane Permeable-Phenotype (%)” value [6] was 3% and the “Population Mitochondria Different-Phenotype (%)” value [6] was 3%. For the same compound, the “Population Mitotic Cells (%)” value [6] was 9%, the “Population Normal (%)” value [6] was 97% and the “Population Pyknosed Nuclei (%)” value [6] was 8%. For the same compound, the “Population Tubulin-Different-Phenotype (%)” value [6] was 2%, the “Total Cell Count” value [6] was 138 and the “Population Apoptotic (%)” value [7] was 92%. The “Population Fragmented Nuclei (%)” value [7] was 25%, the “Population Healthy Nuclei (%)” value [7] was 66% and the “Population Hoechst High Intensity Objects (%)” value [7] was 3%. The “Population Membrane Permeable-Phenotype (%)” value [7] was 5%, the “Population Mitochondria Different-Phenotype (%)” value [7] was 3% and the “Population Mitotic Cells (%)” value [7] was 7%. The “Population Normal (%)” value [7] was 96%, the “Population Pyknosed Nuclei (%)” value [7] was 8% and the “Population Tubulin-Different-Phenotype (%)” value [7] was 3%. The “Total Cell Count” value [7] was 323, the “Population Apoptotic (%)” value [8] was 72% and the “Population Fragmented Nuclei (%)” value [8] was 14%. For the same compound, the “Population Healthy Nuclei (%)” value [8] was 78%, the “Population Hoechst High Intensity Objects (%)” value [8] was 0% and the “Population Membrane Permeable-Phenotype (%)” value [8] was 11%. For the same compound, the “Population Mitochondria Different-Phenotype (%)” value [8] was 2%, the “Population Mitotic Cells (%)” value [8] was 27% and the “Population Normal (%)” value [8] was 99%. The “Population Pyknosed Nuclei (%)” value [8] was 6%, the “Population Tubulin-Different-Phenotype (%)” value [8] was 4% and the “Total Cell Count” value [8] was 162. For the same compound, the “Population Apoptotic (%)” value [9] was 91%, the “Population Fragmented Nuclei (%)” value [9] was 19% and the “Population Healthy Nuclei (%)” value [9] was 69%. The “Population Hoechst High Intensity Objects (%)” value [9] was 2%, the “Population Membrane Permeable-Phenotype (%)” value [9] was 5% and the “Population Mitochondria Different-Phenotype (%)” value [9] was 3%. The “Population Mitotic Cells (%)” value [9] was 8%, the “Population Normal (%)” value [9] was 97% and the “Population Pyknosed Nuclei (%)” value [9] was 10%. The “Population Tubulin-Different-Phenotype (%)” value [9] was 1%, the “Total Cell Count” value [9] was 350 and the “Population Apoptotic (%)” value [10] was 75%. The “Population Healthy Nuclei (%)” value [10] was 74%, the “Population Membrane Permeable-Phenotype (%)” value [10] was 9% and the “Population Mitotic Cells (%)” value [10] was 25%. The “Population Pyknosed Nuclei (%)” value [10] was 6%, the “Population Tubulin-Different-Phenotype (%)” value [10] was 3% and the “Total Cell Count” value [10] was 183. The “Population Apoptotic (%)” value [11] was 100%, the “Population Fragmented Nuclei (%)” value [11] was 18% and the “Population Healthy Nuclei (%)” value [11] was 75%. The “Population Hoechst High Intensity Objects (%)” value [11] was 4%, the “Population Membrane Permeable-Phenotype (%)” value [11] was 5% and the “Population Mitochondria Different-Phenotype (%)” value [11] was 2%. The “Population Mitotic Cells (%)” value [11] was 0%, the “Population Normal (%)” value [11] was 95% and the “Population Pyknosed Nuclei (%)” value [11] was 6%. The “Population Tubulin-Different-Phenotype (%)” value [11] was 3%, the “Total Cell Count” value [11] was 423 and the “Population Apoptotic (%)” value [12] was 94%. The “Population Fragmented Nuclei (%)” value [12] was 13%, the “Population Healthy Nuclei (%)” value [12] was 78% and the “Population Hoechst High Intensity Objects (%)” value [12] was 0%. The “Population Membrane Permeable-Phenotype (%)” value [12] was 6%, the “Population Mitochondria Different-Phenotype (%)” value [12] was 3% and the “Population Mitotic Cells (%)” value [12] was 5%. The “Population Normal (%)” value [12] was 99%, the “Population Pyknosed Nuclei (%)” value [12] was 7% and the “Total Cell Count” value [12] was 243.
